Assay results reported in ChEMBL document CHEMBL4665633, “Cereblon versus VHL: Hijacking E3 ligases against each other using PROTACs” (Bioorg Med Chem, 2019).
Calls of active or inactive are those of the source. The calls are words filed in the database; no cut-off is given here.

How the values were obtained:
Format in all cases: cell-based
[1] = biological target: T1, Protein cereblon/von Hippel-Lindau disease tumor suppressor (Homo sapiens, UniProt P40337+Q96SW2); assay: Protac activity at VHL/CRBN in HEK293 cells assessed as CRBN protein abundance at 1000 nM after 4 hrs by Western blot analysis relative to DMSO
How it was run: (§1)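 HEK293 cells (DMEM, 10% FBS, penicillin/streptomycin, L-glutamine; 37 °C, 5% CO2; ≤30 passages) seeded at 1 × 10⁶ per well overnight, then treated with compound at 0.1% v/v final DMSO. Cells were lysed in RIPA with protease inhibitors and benzonase, then clarified. Equal Bradford-quantified protein was immunoblotted for CRBN/VHL. Bands were normalised to β-tubulin and expressed as % of mean 0.1% DMSO vehicle.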
Target sequence in this assay (P40337 whole entry, looked up): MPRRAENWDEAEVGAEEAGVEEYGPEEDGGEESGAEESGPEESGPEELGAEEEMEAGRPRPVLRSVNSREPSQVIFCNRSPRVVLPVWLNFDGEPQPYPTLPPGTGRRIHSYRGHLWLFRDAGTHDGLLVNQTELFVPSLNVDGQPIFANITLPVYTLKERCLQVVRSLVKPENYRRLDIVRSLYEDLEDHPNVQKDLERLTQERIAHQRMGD
Target sequence in this assay (Q96SW2 whole entry, looked up): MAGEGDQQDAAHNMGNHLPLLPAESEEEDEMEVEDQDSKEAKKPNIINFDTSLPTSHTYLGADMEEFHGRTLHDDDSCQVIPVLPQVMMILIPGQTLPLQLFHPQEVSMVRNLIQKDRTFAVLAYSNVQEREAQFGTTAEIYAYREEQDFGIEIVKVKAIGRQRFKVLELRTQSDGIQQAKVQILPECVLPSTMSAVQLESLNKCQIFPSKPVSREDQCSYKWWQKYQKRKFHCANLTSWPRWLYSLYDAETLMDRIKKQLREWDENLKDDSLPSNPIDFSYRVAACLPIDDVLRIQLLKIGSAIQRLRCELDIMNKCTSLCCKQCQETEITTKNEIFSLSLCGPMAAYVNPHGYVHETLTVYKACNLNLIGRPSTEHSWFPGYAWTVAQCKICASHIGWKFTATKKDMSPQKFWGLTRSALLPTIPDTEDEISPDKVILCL

[2] = biological target: T1, Protein cereblon/von Hippel-Lindau disease tumor suppressor; assay: Protac activity at VHL/CRBN in human HeLa cells assessed as pVHL30 protein abundance at 1000 nM after 4 hrs by Western blot analysis relative to DMSO
How it was run: (§2)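 HeLa cells (5 × 10⁵, DMEM + 10% FBS, 37 °C, 5% CO₂, ≤30 passages) seeded overnight, then treated 4 h with compound at single or graded concentrations (0.1% v/v DMSO final). RIPA lysates equalised by Bradford; SDS-PAGE and anti-CRBN/anti-VHL immunoblots; bands normalised to β-tubulin and expressed as % of mean DMSO vehicle. DC₅₀ from fit of band intensity versus log[concentration].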
Target sequence in this assay (P40337 whole entry, looked up): as the sequence (P40337 whole entry, looked up) above
Target sequence in this assay (Q96SW2 whole entry, looked up): as the sequence (Q96SW2 whole entry, looked up) above

[3] = biological target: T1, Protein cereblon/von Hippel-Lindau disease tumor suppressor; assay: Protac activity at VHL/CRBN in HEK293 cells assessed as pVHL30 protein abundance at 10 nM after 4 hrs by Western blot analysis relative to DMSO; how it was run: as §1
Target sequence in this assay (P40337 whole entry, looked up): as the sequence (P40337 whole entry, looked up) above
Target sequence in this assay (Q96SW2 whole entry, looked up): as the sequence (Q96SW2 whole entry, looked up) above

[4] = biological target: T1, Protein cereblon/von Hippel-Lindau disease tumor suppressor; assay: Protac activity at VHL/CRBN in human HeLa cells assessed as induction of CRBN degradation at 10 nM after 4 hrs by Western blot analysis relative to control; how it was run: as §2
Target sequence in this assay (P40337 whole entry, looked up): as the sequence (P40337 whole entry, looked up) above
Target sequence in this assay (Q96SW2 whole entry, looked up): as the sequence (Q96SW2 whole entry, looked up) above

[5] = biological target: T1, Protein cereblon/von Hippel-Lindau disease tumor suppressor; assay: Protac activity at VHL/CRBN in human HeLa cells assessed as pVHL19 protein abundance at 50 nM after 4 hrs by Western blot analysis relative to DMSO; how it was run: as §2
Target sequence in this assay (P40337 whole entry, looked up): as the sequence (P40337 whole entry, looked up) above
Target sequence in this assay (Q96SW2 whole entry, looked up): as the sequence (Q96SW2 whole entry, looked up) above

[6] = biological target: T1, Protein cereblon/von Hippel-Lindau disease tumor suppressor; assay: Protac activity at VHL/CRBN in human HeLa cells assessed as CRBN protein abundance at 1 uM after 4 hrs by Western blot analysis relative to DMSO
How it was run: (§3)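 HeLa cells seeded overnight, then exposed to 1 µM compound (0.1% v/v DMSO final) over a time course. Cells were DPBS-washed and RIPA-lysed with protease inhibitors and benzonase; equal protein was loaded. Immunoblots for CRBN and VHL isoforms were quantified against β-tubulin and reported relative to the averaged 0.1% DMSO vehicle.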
Target sequence in this assay (P40337 whole entry, looked up): as the sequence (P40337 whole entry, looked up) above
Target sequence in this assay (Q96SW2 whole entry, looked up): as the sequence (Q96SW2 whole entry, looked up) above

[7] = biological target: T1, Protein cereblon/von Hippel-Lindau disease tumor suppressor; assay: Protac activity at VHL/CRBN in HEK293 cells assessed as pVHL30 protein abundance at 50 nM after 4 hrs by Western blot analysis relative to DMSO; how it was run: as §1
[8] = biological target: T1, Protein cereblon/von Hippel-Lindau disease tumor suppressor; assay: Protac activity at VHL/CRBN in human HeLa cells assessed as pVHL19 protein abundance at 5000 nM after 4 hrs by Western blot analysis relative to DMSO; how it was run: as §2
[9] = biological target: T1, Protein cereblon/von Hippel-Lindau disease tumor suppressor; assay: Protac activity at VHL/CRBN in human HeLa cells assessed as CRBN protein abundance at 1000 nM after 4 hrs by Western blot analysis relative to DMSO; how it was run: as §2
[10] = biological target: T1, Protein cereblon/von Hippel-Lindau disease tumor suppressor; assay: Protac activity at VHL/CRBN in HEK293 cells assessed as pVHL19 protein abundance at 500 nM after 4 hrs by Western blot analysis relative to DMSO; how it was run: as §1
[11] = biological target: T1, Protein cereblon/von Hippel-Lindau disease tumor suppressor; assay: Protac activity at VHL/CRBN in HEK293 cells assessed as CRBN protein abundance at 1 uM after 2 hrs by Western blot analysis relative to DMSO; how it was run: as §1
[12] = biological target: T1, Protein cereblon/von Hippel-Lindau disease tumor suppressor; assay: Protac activity at VHL/CRBN in human HeLa cells assessed as reduction in CRBN protein level at 1 uM after 4 hrs by Western blot analysis; how it was run: as §2
[13] = biological target: T1, Protein cereblon/von Hippel-Lindau disease tumor suppressor; assay: Protac activity at VHL/CRBN in HEK293 cells assessed as pVHL19 protein abundance at 1 uM after 4 hrs by Western blot analysis relative to DMSO; how it was run: as §1
[14] = biological target: T1, Protein cereblon/von Hippel-Lindau disease tumor suppressor; assay: Protac activity at VHL/CRBN in human HeLa cells assessed as induction of CRBN degradation at 1 uM after 4 hrs by Western blot analysis relative to control; how it was run: as §2
[15] = biological target: T1, Protein cereblon/von Hippel-Lindau disease tumor suppressor; assay: Protac activity at VHL/CRBN in human HeLa cells assessed as pVHL30 protein abundance at 500 nM after 4 hrs by Western blot analysis relative to DMSO; how it was run: as §2
[16] = biological target: T1, Protein cereblon/von Hippel-Lindau disease tumor suppressor; assay: Protac activity at VHL/CRBN in HEK293 cells assessed as pVHL30 protein abundance at 1 uM after 1 hr by Western blot analysis relative to DMSO; how it was run: as §1
[17] = biological target: T1, Protein cereblon/von Hippel-Lindau disease tumor suppressor; assay: Protac activity at VHL/CRBN in human HeLa cells assessed as hook effect at > 1 uM
[18] = biological target: T1, Protein cereblon/von Hippel-Lindau disease tumor suppressor; assay: Protac activity at VHL/CRBN in human HeLa cells assessed as pVHL19 protein abundance at 1 uM after 8 hrs by Western blot analysis relative to DMSO; how it was run: as §3
[19] = biological target: T1, Protein cereblon/von Hippel-Lindau disease tumor suppressor; assay: Protac activity at VHL/CRBN in HEK293 cells assessed as pVHL30 protein abundance at 1 uM after 2 hrs by Western blot analysis relative to DMSO; how it was run: as §1
[20] = biological target: T1, Protein cereblon/von Hippel-Lindau disease tumor suppressor; assay: Protac activity at VHL/CRBN in human HeLa cells assessed as pVHL19 protein abundance at 1 uM after 24 hrs by Western blot analysis relative to DMSO; how it was run: as §3
[21] = biological target: T1, Protein cereblon/von Hippel-Lindau disease tumor suppressor; assay: Protac activity at VHL/CRBN in HEK293 cells assessed as pVHL19 protein abundance at 50 nM after 4 hrs by Western blot analysis relative to DMSO; how it was run: as §1
[22] = biological target: T1, Protein cereblon/von Hippel-Lindau disease tumor suppressor; assay: Protac activity at VHL/CRBN in HEK293 cells assessed as induction of CRBN protein degradation after 4 hrs by Western blot analysis
How it was run: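 HEK293 cells seeded at 1 × 10⁶ per well overnight, exposed 4 h to a compound concentration series (0.1% v/v final DMSO), lysed in RIPA, and immunoblotted on equal Bradford-quantified protein. CRBN bands were normalised to β-tubulin and expressed relative to mean DMSO vehicle. DC50 was estimated by fitting band intensity against log[concentration].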
Target sequence in this assay (P40337 whole entry): as the sequence (P40337 whole entry, looked up) above
Target sequence in this assay (Q96SW2 whole entry): as the sequence (Q96SW2 whole entry, looked up) above

[23] = biological target: T1, Protein cereblon/von Hippel-Lindau disease tumor suppressor; assay: Protac activity at VHL/CRBN in HEK293 cells assessed as pVHL30 protein abundance at 100 nM after 4 hrs by Western blot analysis relative to DMSO; how it was run: as §1
[24] = biological target: T1, Protein cereblon/von Hippel-Lindau disease tumor suppressor; assay: Protac activity at VHL/CRBN in HEK293 cells assessed as pVHL30 protein abundance at 1000 nM after 4 hrs by Western blot analysis relative to DMSO; how it was run: as §1
[25] = biological target: T1, Protein cereblon/von Hippel-Lindau disease tumor suppressor; assay: Protac activity at VHL/CRBN in HEK293 cells assessed as pVHL30 protein abundance at 1 uM after 4 hrs by Western blot analysis relative to DMSO; how it was run: as §1
[26] = biological target: T1, Protein cereblon/von Hippel-Lindau disease tumor suppressor; assay: Protac activity at VHL/CRBN in HEK293 cells assessed as CRBN protein abundance at 100 nM after 4 hrs by Western blot analysis relative to DMSO; how it was run: as §1
[27] = biological target: T1, Protein cereblon/von Hippel-Lindau disease tumor suppressor; assay: Protac activity at VHL/CRBN in HEK293 cells assessed as pVHL19 protein abundance at 1 uM after 1 hr by Western blot analysis relative to DMSO; how it was run: as §1
[28] = biological target: T1, Protein cereblon/von Hippel-Lindau disease tumor suppressor; assay: Protac activity at VHL/CRBN in human HeLa cells assessed as pVHL19 protein abundance at 10 nM after 4 hrs by Western blot analysis relative to DMSO; how it was run: as §2

Activity [1]: 23% | Activity [2]: 125% | Activity [3]: 135% | Activity [4]: 19% | Activity [5]: 95% | Activity [6]: 19% | Activity [7]: 133% | Activity [8]: 115% | Activity [9]: 25% | Activity [10]: 113% | Activity [11]: 9% | Activity [12]: Active | Activity [13]: 101% | %max [14]: 75% | Activity [14]: 64% | Activity [15]: 83% | Activity [16]: 88% | Activity [17]: Active | Activity [18]: 100% | Activity [19]: 87% | Activity [20]: 100% | Activity [21]: 111% | DC50 [22]: 230 nM | Activity [23]: 124% | Activity [24]: 127% | Activity [25]: 98% | Activity [26]: 63% | Activity [27]: 98% | Activity [28]: 95%
Compound: Cc1ncsc1-c1ccc(CNC(=O)[C@@H]2C[C@@H](O)CN2C(=O)[C@@H](NC(=O)COCCCCCOCCOCCCCCOCC(=O)NCCNc2cccc3c2C(=O)N(C2CCC(=O)NC2=O)C3=O)C(C)(C)C)cc1 (some centres undefined)
